# T cruzi inh: blocks replication of Trypanosoma cruzi; T. cruzi beta-gal in NIH3T3, luminescence, 90 h; inhibition, % (no concentration beside the values); 300,000 compounds, 1.4% hits; AID 1885;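 active means mean inhibition across valid replicates above about 55%, limit read from the data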;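 further: signal also drops with host cell toxicity which is not excluded here; 0% = plate median of DMSO wells and 100% = zero luminescence signal; higher percent means less beta-gal luminescence so fewer parasites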
#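 compound dosing = single 50 nL compound addition per well in DMSO | material = NIH/3T3 host cells with β-galactosidase reporter T. cruzi | input = 5,000 host fibroblasts per well | timing = ≥90 h infection period, 3 h prior cell attachment | read-out basis = percent inhibition of parasite-derived β-gal signal | detection = GalScreen β-gal luminescence, detergent lysis, 60 min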
# UPR XBP1 act: activators of adaptive arm of unfolded protein response (XBP1). CHO-XBP1 luciferase reporter, IRE1-XBP1 UPR activation, luminescence; percent of tunicamycin response, DMSO as zero. activation, % at 20 µM. 330,000 compounds, 0.33% hits;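 active means versus positive control, 20 µM dose yields 30% or more activation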;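 further: 100% = tunicamycin at 10 µg/mL and 0% = DMSO only wells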
#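 Material: IRE1-XBP1 luciferase reporter CHO line / Quantity: one thousand reporter cells per well / Buffer or medium: F12 with 10% serum / Compound: 20 µM single concentration, DMSO 1% / Times: 6 h treatment, 37 °C / Detection: Steady-Glo luciferase glow luminescence, 10 min after reagent addition / Benchmarks: tunicamycin high, DMSO low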
# Dynein transport: dynein cargo transport inhibition. 3617.4 mouse cells, GR-EGFP nuclear translocation imaging; test concentration mostly 20 µM; stimulated with dexamethasone, 1 µM; active compounds read low. z-score, hits read low. 220,000 compounds, 0.47% hits;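 active means plate z-score of nuclear minus cytoplasmic receptor signal below a set negative limit, without overly bright fluorescence or cell loss, cut at about -3.5 in these data, passing the limit was not always enough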;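 further: z-score of nuclear minus cytoplasmic ring GR-EGFP intensity difference per well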
#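 Also added: dexamethasone, 1.0 µM final. Medium: tet-free, stripped-serum medium. Detection: fixed, Hoechst-stained cells imaged at 10x for EGFP. Read-out: nuclear-to-cytoplasmic GR-EGFP distribution per well. Times: induction 48 h, compound 1 h, agonist 30 min.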
# CHOP inhibitor: blocks CHOP induction under ER stress; 220,000 compounds, 3.8% hits; inhibition, % at 10 µM; CHO-K1 CHOP-promoter luciferase, tunicamycin-induced, 15-18 h; AID 2732;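 active means compounds that reduced the stress-induced luciferase reporter signal by more than about 70% of percent inhibition, limit read from the data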;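 further: 0% = tunicamycin plus vehicle and 100% = wells without tunicamycin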
# Lmaj promast: reduces viability of Leishmania major promastigotes; 200,000 compounds, 9% hits; resazurin fluorescence viability; AID 1063; inhibition, % at 10 µM; in the data active means inhibition above about 50%;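 further: promastigotes grown with compound for 44 hours at 28 °C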
# UPR CHOP act: apoptotic UPR (CHOP) activation; CHO-CHOP luciferase reporter, luminescence; percent of tunicamycin response over DMSO baseline; activation, % at 10 µM; 330,000 compounds, 0.34% hits;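 active means at 10 µM dose, activation of 40% or more, normalized to positive control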;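 further: 100% = tunicamycin at 10 µg/mL and 0% = DMSO alone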
#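 Dosing – one dose, 10 µM in 0.5% DMSO · System – CHO-CHOP cells, stable luciferase reporter of PERK-eIF2a-CHOP signalling · Input – 500 cells/well · Control set – tunicamycin 10 µg/mL final as positive, DMSO-only wells as negative · Timing – 6 h compound treatment, 37 °C · Measure – % activation vs tunicamycin · Technique – luminescence read with Steady-Glo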
# * = called active by the depositor; / = no result shown. The entries come from a sample that favours hits as a whole.
SMILES,T cruzi inh,UPR XBP1 act,Dynein transport,CHOP inhibitor,Lmaj promast,UPR CHOP act
COC(=O)c1ccc(CN2CCC(CO)(CCOc3ccccc3)CC2)cc1,16.5,-1.8,/,/,/,-0.7
C/C(=N/O)c1cc(C(C)(C)C)c(O)c(C(C)(C)C)c1,-3.4,-1.5,0.478,86.2*,6.1,-0.7
CCCN(Cc1nnc(-c2ccccc2Cl)o1)C(=O)c1cc([N+](=O)[O-])cc([N+](=O)[O-])c1,68.2*,1.4,-0.237,-15.6,97.9*,0.0
COc1ccc(NC(=O)c2ccco2)cc1N,23.8,1.7,-1.19,70.0*,27.7,4.4
O=C(CSc1nnc(NC(=O)C2CCC2)s1)Nc1ccccc1Br,-11.7,-1.2,/,/,/,1.0
Cn1nc(C(F)(F)F)c(-c2ccc(F)cc2)c1NC(=O)c1ccco1,5.0,0.3,-0.473,9.0,/,-0.8
Cn1ccnc1,/,/,/,-7.4,/,/
NC(=O)CC(NC(=O)Cc1cccc2ccccc12)c1ccc(NCC2CC2)c([N+](=O)[O-])c1 (configuration not stated),-10.0,0.4,0.348,11.9,/,-0.2
CC(O)CNCCOc1ccccc1OCc1ccccc1 (configuration not stated),-9.8,-1.7,0.186,-5.6,87.9*,0.9
CN(C)CCNC(=O)COc1ccc(C23CC4CC(CC(C4)C2)C3)cc1,67.5*,5.1,1.67,41.3,100.5*,6.1
C1CCN(c2nc(N3CCCCC3)nc(N3CCNCC3)n2)CC1,6.3,5.5,-0.105,32.0,67.6*,0.3
O=C(CSc1nc2cc(C(F)(F)F)ccc2n1Cc1ccccc1)NC1CCS(=O)(=O)C1 (configuration not stated),17.7,-1.6,-0.64,53.7,96.8*,0.2
c1ccc(-c2ccccc2OCCOCCN2CCCCC2)cc1,7.9,0.1,-0.162,-15.3,72.0*,-1.2
CC(C)C(NC(=O)COc1ccc2ccccc2c1)C(=O)N/N=C/C=C/c1ccccc1 (configuration not stated),-17.6,29.5,-1.06,85.9*,5.7,-0.4
O=C(NC1CCN(Cc2ccc(Cl)cc2)CC1)c1cn(-c2ccccc2)nc1-c1cccnc1,/,-0.6,/,/,/,1.5
CCOC(=O)CNC(=O)CSc1nc(Cc2ccccc2)nc2ccccc12,3.9,-5.0,/,/,/,4.0
CCSc1nnc(NC(=O)c2ccc(S(=O)(=O)N(C)C)cc2)s1,3.5,-1.2,-0.472,-8.1,0.8,2.2
CCN/C=C(\C#N)S(=O)(=O)c1ccc(Br)cc1,4.1,-0.9,0.543,5.7,/,0.6
CCOC(=O)c1c(C)[nH]c(C)c1C(=O)COC(=O)c1cc2ccccc2cc1OC,26.7,-0.4,-0.0724,48.6,64.3*,7.9
CCCOc1ccc(/C=C/C(=O)O)cc1OC,-13.3,2.9,-0.107,16.7,-5.0,0.5
O=C(C1CC(=O)N(c2ccc(Cl)cc2)C1)N1CCOCC1 (configuration not stated),7.6,-1.9,/,/,/,0.3
COc1ccc2oc(C(=O)N3CCN(C/C=C/c4ccccc4)CC3)c(C)c2c1,/,-0.2,/,/,/,0.0
Cc1ccc(S(=O)(=O)N2CCC(C(=O)OCC(=O)Nc3cc(S(C)(=O)=O)ccc3Cl)CC2)cc1C,-0.6,-2.2,/,/,/,0.3
COc1ccc(NC(C#N)c2ccc(OC)cc2)cc1 (configuration not stated),0.8,1.2,-0.316,10.6,91.2*,0.1
CCC(=O)Nc1ccc(C(=O)CSc2nc3ccc(C)cc3[nH]2)cc1,-9.6,/,-1.16,10.6,0.0,/
SMILES,T cruzi inh,UPR XBP1 act,Dynein transport,CHOP inhibitor,Lmaj promast,UPR CHOP act
COc1ccccc1N(C)S(=O)(=O)c1ccc(C(=O)OC(C)C(=O)NCc2ccc3c(c2)OCO3)cc1 (configuration not stated),-0.2,-5.1,1.56,6.2,97.6*,-2.9
CCOc1ccc(-n2c(SCC(=O)Nc3cc(OC)c([N+](=O)[O-])cc3C)nc3ccccc32)cc1,28.5,2.1,-0.913,6.1,97.7*,3.0
C(=N\Nc1nc2ccccc2s1)/c1ccc2c(c1)OCO2,-8.5,-0.1,1.72,-21.1,6.2,8.1
O=c1cc(/N=C/c2coc3c(ccc4ccccc43)c2=O)[nH]c(=S)[nH]1,-13.7,-2.1,0.649,78.9*,51.4*,0.8
Cc1ccccc1C(=O)N1CC(=O)Nc2ccc(F)cc2C1c1ccccc1 (configuration not stated),-6.8,-6.3,/,/,/,-0.3
Cc1ccc(NC(=O)CCC(=O)OCC(=O)c2ccc(-c3ccccc3)cc2)cc1,-11.0,-1.5,-0.0316,85.1*,-8.3,-2.0
c1ccc(CN2C3=NCCN3c3ccccc32)cc1,-2.8,-1.4,-0.00789,-4.8,-6.3,-1.4
O=C(NC(=S)NCCCN1CCOCC1)c1ccc(Br)cc1,14.6,1.1,1.34,21.1,85.6*,-0.1
C/C(=N\NC(N)=O)c1cccc(Cl)c1,-16.5,-1.1,1.19,14.3,82.7*,1.6
CC(C)c1ccc(-c2c(C#N)c(N)nc(SCC(=O)N3CCCCCC3)c2C#N)cc1,21.3,2.7,0.4,46.6,51.3*,4.7
CCOc1c(OC)ccc2c3c(c(=O)oc12)CCCC3,5.4,-0.4,0.0428,16.6,4.1,-0.6
NC(=O)c1ccccc1OCc1nnc(-c2ccccc2Br)o1,2.0,7.3,/,/,/,3.6
O=c1[nH]c(CSc2nc3ccccc3[nH]2)nc2c1cnn2-c1ccccc1,-9.9,-2.6,-0.55,55.6,69.3*,1.0
O=C(COC(=O)CNC(=O)c1ccc(Cl)cc1)Nc1cccc(S(=O)(=O)N2CCCC2)c1,-14.0,-0.7,-0.572,8.4,/,0.7
CSCCC(Nc1ccc(S(=O)(=O)N2CCOCC2)cc1[N+](=O)[O-])C(=O)OCC(=O)NCC(C)C (configuration not stated),-9.1,0.6,-0.638,16.0,65.1*,-0.2
COc1ccc(C(C(=O)NC(C)(C)C)N(CCO)C(=O)CCC(=O)Nc2cc(C)on2)cc1 (configuration not stated),0.6,-6.5,/,/,/,0.6
Cc1ccc(C)c(NC(=O)CN(C)C(=O)c2cc3ccccc3oc2=O)c1,/,0.5,/,/,/,1.2
COc1ccc(C(=O)/C=C/c2ccc(O)cc2)c(O)c1CC=C(C)C,12.9,-3.2,0.173,79.0*,6.9,0.5
Cc1ccc(NC(=O)COC(=O)Cn2ccc(=O)[nH]c2=O)cc1C,/,4.9,/,/,/,3.1
COc1ccccc1N(C)S(=O)(=O)c1ccc(C(=O)OCC(=O)c2c[nH]c3ccccc23)cc1,-1.4,1.2,0.399,41.3,100.1*,-0.4
CC(c1ccccc1)C(Cc1nc2ccccc2[nH]1)c1nc2ccccc2[nH]1 (configuration not stated),14.1,-1.8,-0.824,36.1,95.0*,-2.2
